High-throughput results as filed in PubChem.
Most compounds without a hit are left out; they make up all but 2.5% or so of the library.
ERAP1 inh – inhibitors of human ERAP1 aminopeptidase; Q9NZ08; recombinant ERAP1, Leu-AMC fluorescence, 60 min; inhibition, % at 10.7 µM; 340,000 tested, 0.15% active; AID 652197;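 active means mean replicate inhibition of at least 30%, or all replicates individually reaching that 30% level; inactive means mean below 30% and not every replicate reaching it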;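 further: 0% = neutral control wells and 100% = L-leucinethiol positive control wells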
E-selectin induc – induces E-selectin expression in human endothelial cells | P16581 | HUVEC E-selectin immunofluorescence imaging; normalized: neutral wells 0, TNF-alpha wells 100 | activation, % at 7.58 µM | 260,000 tested, 0.37% active;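 active means mean E-selectin-positive cell signal at least 10% of the positive control, reached in at least 60% of replicates, without over 20% cell loss; inconclusive means no rule given, readout overlaps actives, possibly toxicity-flagged; inactive means the rest, including those meeting only one limit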
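Assay system: HUVEC, human umbilical vein endothelial cells / Amount: 3,000 HUVEC/well / Controls: TNF-alpha positive control, DMSO neutral control / Compound dosing: single concentration / Medium: EGM-2 over gelatin coat / Evaluation: percent E-selectin-positive cells / Signal: immunofluorescence imaging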
PglD inh – PglD (C. jejuni) enzyme inhibition; purified PglD enzyme, DTNB colorimetric CoA detection; inhibition, % at 12.5 µM; AID 602405; 360,000 tested, 0.098% active; in the data active means inhibition above about 16%, passing the limit was not always enough; inconclusive means no clear call, values can overlap the other calls
DENV2 CPE – inhibitors of DENV2 cytopathic effect; 350,000 tested, 1.7% active; CPE inhibition, % at 9.99 µM; DENV2-infected cells, cytopathic effect rescue, plate reader; in the data active means CPE inhibition above about 20%, passing the limit was not always enough; inconclusive means no clear call, values can overlap the other calls; tested in BHK-21 cells;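 further: 0% = median of neutral control wells and 100% = median of positive control wells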
SIRT5 inh – inhibitors of human sirtuin-5 desuccinylase; Q9NXA8; Purified SirT5, succinyl-peptide AMC, trypsin-coupled fluorescence; inhibition, % at 15 µM; 330,000 tested, 1.1% active; AID 652115; in the data active means inhibition above about 15%; inconclusive means no clear call, values can overlap the other calls
Starred values were filed as active, the others as inactive; ? = inconclusive; · = no result given; ! = not active in a repeat.

SMILES	ERAP1 inh	E-selectin induc	PglD inh	DENV2 CPE	SIRT5 inh
Cc1cccc(CN2CCCC(C(=O)c3ccc4c(c3)OCO4)C2)n1 (configuration not stated)	-2.4	33.1*	-0.4	5.2	-3.1
CS(=O)(=O)c1ccc(C2=C(CNC(=O)c3nccs3)[C@H]3CC[C@@H](C2)N3CCOc2ccccc2)cc1	·	-0.4	-0.4	-0.4	·
O=C(c1ccc(CNS(=O)(=O)c2ccccc2)cc1)N1CCC2(CC1)OCCO2	·	·	-2.7	·	·
O=C1NC(=O)N(c2ccccc2F)C(=O)/C1=C/c1ccc(Sc2nc3ccccc3[nH]2)o1	5.9	·	-3.7	-9.1	22.5*
COc1cc(C(=O)N2Cc3ccccc3-n3nncc3C2)cc(OC)c1OC	3.7	9.9	-2.6	-4.4	-5.1
O=C1CC(N2CC2)C(=O)N1c1ccccc1 (configuration not stated)	3.2	0.0	-2.7	2.8	·
COC(=O)C1=C(c2ccc(OC(F)(F)F)cc2)C[C@@H]2CC[C@H]1N2C(=O)NC1Cc2ccccc2C1	0.7	0.0	3.3	-2.2	·
C/C=C/c1ccc(C2[C@@H]3CN(C(=O)C4CCCC4)C[C@H]2N3)cc1 (some centres not stated)	0.1	0.0	·	?	-1.4
COc1cc2c(c(OC)c1OC)-c1ccc(O)c(=O)cc1[C@@H](N)CC2	2.0	·	2.1	86.2*	-0.3
COC(=O)C1=C(c2ccc(OC(F)(F)F)cc2)C[C@@H]2CC[C@H]1N2C(=O)NC1CCCCC1	1.4	-0.1	0.0	37.5*	1.5
C[N+](C)(C)CC1CCCC(C[N+](C)(C)C)C1=O (configuration not stated)	75.3*	-0.9	·	-0.8	·
c1ccc(P(c2ccccn2)c2ccccn2)cc1	·	0.4	·	-2.6	-5.1
CC(=O)C1CCC2C3CCC4CC(O)CCC4(C)C3C(=O)CC12C (configuration not stated)	1.7	·	·	8.8	-2.0
CN1C2CCC1CC(OC(=O)c1ccc([N+](=O)[O-])cc1)C2 (configuration not stated)	4.3	·	·	65.9*	·
Oc1ccc(Cl)c(Cl)c1Cl	3.1	·	1.4	9.6	·
CN(C)[C@@H]1C(=O)C(C(N)=O)=C(O)[C@@]2(O)C(=O)C3=C(O)c4c(O)cccc4[C@@](C)(O)C3C[C@@H]12 (some centres not stated)	2.5	-2.5	0.1	15.7	19.9*
CN(C)[C@@H]1C(=O)C(C(N)=O)=C(O)[C@@]2(O)C(=O)C3=C(O)c4c(O)ccc(Cl)c4[C@@](C)(O)[C@H]3C[C@@H]12	0.9	·	8.5	-0.2	2.5
Cn1ncc(Cl)c1C(=O)N1CCC2(CC1)OCCO2	1.6	-1.1	1.0	-5.7	0.0
NCCc1ccc(S(N)(=O)=O)cc1	-0.6	0.0	·	6.0	-1.5
COc1cccc(C(=O)C2CCCN(Cc3cccc(C)n3)C2)c1 (configuration not stated)	-2.9	·	·	-8.8	3.3
CN1C2CCC1C(C(=O)O)C(OC(=O)c1ccccc1)C2 (configuration not stated)	-2.6	·	-4.0	11.7	·
O=C1NC(=O)C(=Cc2ccc(Cl)cc2)C(=O)N1	12.2	-0.1	·	13.1	-3.6
CC1OC(C[N+](C)(C)C)CC1O (configuration not stated)	-1.0	-0.3	-0.4	?	-0.8
COc1ccccc1NC1=NCCS1	·	·	0.1	·	·
COc1ccc(C(=O)c2nc3ccccc3n2C(C)C)cc1OC	4.6	·	4.3	-0.2	-5.7
SMILES	ERAP1 inh	E-selectin induc	PglD inh	DENV2 CPE	SIRT5 inh
COP(=O)(NC(C)=O)SC (configuration not stated)	-2.2	0.1	-3.2	-8.6	7.5
COc1ccc(N2C(=O)NC(=O)/C(=C/c3ccc([N+](=O)[O-])s3)C2=O)cc1	4.9	0.1	2.9	11.0	15.6*
O=C1CC[C@@]2(O)[C@H]3Cc4ccc(O)c5c4[C@@]2(CCN3CC2CC2)C1O5 (some centres not stated)	-2.3	·	·	28.4*!	·
O=C(Cc1ccccn1)N1CCCCN2[C@H](CO)[C@H](c3ccc(-c4ccccc4F)cc3)[C@@H]2C1	1.7	-0.6	1.6	-7.1	-9.5
CSC(=Nc1ccccc1)c1c(O)n(C)c(=O)n(C)c1=O	1.9	·	-1.6	·	18.6*
COC(=O)C1=C(c2cccc(OCc3ccccc3)c2)C[C@@H]2CC[C@H]1N2C(=O)NCCN1CCOCC1	1.3	-0.1	1.4	-2.3	12.9
COc1cc(CN2CCN(C(=O)Cc3ccccc3)CC2)cc(OC)c1OC	-2.8	·	-4.6	8.7	15.2*
C[N+]1(CC2COC(c3ccco3)O2)CCCCC1 (configuration not stated)	80.1*	-1.3	·	1.1	0.2
COc1cccc(N2C(=O)NC(=O)/C(=C/c3ccc([N+](=O)[O-])s3)C2=O)c1	·	0.0	6.4	-2.2	15.3*
CN(C)c1ccc(/C=C2/C(=O)NC(=O)N(Cc3ccco3)C2=O)cc1	15.2	·	3.6	3.0	30.6*
O=C(C[N+]12CCC(CC1)C(C(O)(c1ccccc1)c1ccccc1)C2)c1ccc(Br)cc1 (configuration not stated)	·	·	-5.1	-7.7	-5.4
O=C(COc1ccc(Cl)cc1)N1CCN(Cc2ccccc2)CC1	-1.4	·	0.9	·	15.6*
C[N+](C)(C)CC1CCCc2ccccc2C1=O (configuration not stated)	20.3	-0.5	·	-0.5	-2.5
COC(=O)[C@H]1[C@H](CO)[C@H]2Cn3c(ccc(-c4cccnc4)c3=O)[C@@H]1N2CCc1ccccc1	-0.4	0.1	0.8	-11.9	-0.7
COC/C=C1\CN2C3C[C@@H]1[C@H]1COC4=Nc5cc(OC)c(OC)c(OC)c5[C@@]43C[C@@H]12	·	·	-3.0	-2.6	·
COc1ccc(NC(=S)N2Cc3ccccc3-n3nncc3C2)c(OC)c1	-1.0	·	-7.2	25.2*	-1.8
O=C1NC(=S)N(c2ccccc2)C(=O)/C1=C/c1ccco1	7.2	·	2.6	3.3	37.7*
N#Cc1ccc(OCC(=O)N2CCN(Cc3ccc4c(c3)OCO4)CC2)cc1	1.9	0.0	-3.7	-6.3	-3.4
Cn1c(O)c(C(=Nc2ccccc2)SCc2ccccc2Cl)c(=O)n(C)c1=O	0.4	-0.2	9.9	0.7	-0.9
CCCCc1nc(N2CCNCC2)c(C#N)c2c1CSC(C)(C)C2	·	·	0.5	·	·
NCCc1ccccc1	-0.7	·	4.9	43.2*	0.0
COc1ccccc1/C=C1\C(=O)NC(=S)N(c2ccccc2)C1=O	16.4	0.1	-2.9	-1.6	3.2
CCN(CC)P(c1n(C)cc[n+]1C)N(CC)CC	102.8*	·	-6.0	-4.1	·
CC12CC(O)C3C(CCC4=CC(=O)CCC43C)C1CCC2=O (configuration not stated)	-3.2	·	-5.1	-14.8	-4.0
CN(c1ccccc1)P(=O)(N1CC1)N1CC1	-2.5	-0.1	·	-7.5	15.6*
